Experiments:
Histamine H2 receptor [1] = target: T1, Histamine H2 receptor (Cavia porcellus, UniProt P47747); test: Agonist activity at GsalphaS-fused guinea pig histamine H2 receptor expressed in Sf9 cells by steady-state GTPase assay
Histamine H2 receptor [2] = target: T2, Histamine H2 receptor (Homo sapiens, UniProt P25021); test: Agonist activity at GsalphaS-fused human histamine H2 receptor expressed in Sf9 cells by steady-state GTPase assay
Histamine H2 receptor [3] = target: T1, Histamine H2 receptor; test: Agonist activity at histamine H2 receptor in spontaneously beating guinea pig atrium; assay type: functional, tissue-based, Cardiac atrium
[4] = target: Histamine H2 receptor (Cavia porcellus) (UniProt P47747); test: Agonist activity at GsalphaS-fused guinea pig histamine H2 receptor expressed in Sf9 cells by steady-state GTPase assay relative to histamine
Sequence of Histamine H2 receptor (Cavia porcellus) (P47747 whole entry, the tested form may be a part): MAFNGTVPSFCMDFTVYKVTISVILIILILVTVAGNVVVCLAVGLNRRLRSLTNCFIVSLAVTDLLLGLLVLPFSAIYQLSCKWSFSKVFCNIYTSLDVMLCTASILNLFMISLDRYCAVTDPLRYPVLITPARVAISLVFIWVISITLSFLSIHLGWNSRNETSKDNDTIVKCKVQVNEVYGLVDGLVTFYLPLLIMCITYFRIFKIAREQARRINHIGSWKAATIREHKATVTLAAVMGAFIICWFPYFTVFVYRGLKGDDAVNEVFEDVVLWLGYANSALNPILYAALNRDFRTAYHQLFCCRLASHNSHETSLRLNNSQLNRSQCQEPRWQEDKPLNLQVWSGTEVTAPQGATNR

[5] = target: Histamine H2 receptor (Cavia porcellus) (UniProt P47747); test: Agonist activity at histamine H2 receptor in spontaneously beating guinea pig atrium assessed as increase in heart rate as relative to histamine; assay type: functional, tissue-based; settings: Cardiac atrium
Histamine H2 receptor [6] = target: T2, Histamine H2 receptor; test: Agonist activity at GsalphaS-fused human histamine H2 receptor expressed in Sf9 cells by steady-state GTPase assay relative to histamine
Histamine H2 receptor [7] = target: T2, Histamine H2 receptor; test: Selectivity ratio of EC50 for human histamine H2 to EC50 for guinea pig histamine H2 receptor
Histamine H1 receptor [8] = target: T3, Histamine H1 receptor (Homo sapiens, UniProt P35367); test: Activity at human recombinant histamine H1 receptor expressed in Sf9 cells coexpressing RGS4 by steady-state GTPase activity assay relative to histamine
T3 sequence (P35367 whole entry, the tested form may be a part): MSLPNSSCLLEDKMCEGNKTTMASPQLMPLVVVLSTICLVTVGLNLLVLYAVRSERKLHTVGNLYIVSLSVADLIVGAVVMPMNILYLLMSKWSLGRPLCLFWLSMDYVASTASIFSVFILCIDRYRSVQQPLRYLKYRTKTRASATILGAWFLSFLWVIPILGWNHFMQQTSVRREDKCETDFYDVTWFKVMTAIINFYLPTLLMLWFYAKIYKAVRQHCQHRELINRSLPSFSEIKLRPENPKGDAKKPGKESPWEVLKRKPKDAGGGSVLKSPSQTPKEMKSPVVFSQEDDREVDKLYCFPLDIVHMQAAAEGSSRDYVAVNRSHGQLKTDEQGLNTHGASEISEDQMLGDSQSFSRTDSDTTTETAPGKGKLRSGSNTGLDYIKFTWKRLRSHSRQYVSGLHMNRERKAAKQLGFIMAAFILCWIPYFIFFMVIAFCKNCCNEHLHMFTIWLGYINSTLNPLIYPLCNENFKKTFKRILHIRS
Method in brief: (§1)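 Steady-state GTPase activity was measured in Sf9 insect cell membranes. hH1R was co-expressed with RGS4; hH3R with Galphai2, Gbeta1gamma2 and RGS4; and hH4R-GAIP fusion protein with Galphai2 and Gbeta1gamma2. Agonist pEC50 or antagonist pKB was determined. […] Values are means of two to three experiments, each in duplicate.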

Histamine H4 receptor [9] = target: T4, Histamine H4 receptor (Homo sapiens, UniProt Q9H3N8); test: Activity at human recombinant GAIP-fused histamine H4 receptor expressed in Sf9 cells coexpressing Galphai, Gbeta1gamma2 by steady-state GTPase activity assay relative to histamine
Method in brief: as §1

Histamine H1 receptor [10] = target: T3, Histamine H1 receptor; test: Activity at human recombinant histamine H1 receptor expressed in Sf9 cells coexpressing RGS4 by steady-state GTPase activity assay
Method in brief: (§2)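 Steady-state GTPase activity was measured in Sf9 insect cell membranes. hH1R was co-expressed with RGS4; hH3R with Galphai2, Gbeta1gamma2 and RGS4; and hH4R-GAIP fusion protein with Galphai2 and Gbeta1gamma2. Agonist pEC50 or antagonist pKB was determined. Values are means of two to three experiments, each in duplicate.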

Histamine H4 receptor [11] = target: T4, Histamine H4 receptor; test: Activity at human recombinant GAIP-fused histamine H4 receptor expressed in Sf9 cells coexpressing Galphai, Gbeta1gamma2 by steady-state GTPase activity assay
Method in brief: as §2

T1 sequence (P47747 whole entry, the tested form may be a part): as the sequence (P47747 whole entry, the tested form may be a part) above
T2 sequence (P25021 whole entry, the tested form may be a part): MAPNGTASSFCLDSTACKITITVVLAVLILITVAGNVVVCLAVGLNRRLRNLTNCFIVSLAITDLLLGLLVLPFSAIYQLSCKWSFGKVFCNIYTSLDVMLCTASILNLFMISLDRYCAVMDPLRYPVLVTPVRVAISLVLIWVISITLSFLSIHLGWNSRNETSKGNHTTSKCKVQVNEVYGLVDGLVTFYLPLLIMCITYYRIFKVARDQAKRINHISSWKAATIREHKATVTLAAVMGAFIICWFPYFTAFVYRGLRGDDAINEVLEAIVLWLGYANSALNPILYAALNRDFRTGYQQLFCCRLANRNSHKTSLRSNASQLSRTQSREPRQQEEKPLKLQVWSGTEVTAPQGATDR

| EC50 (Histamine H2 receptor [1]) | EC50 (Histamine H2 receptor [2]) | EC50 (Histamine H2 receptor [3]) | Emax [4] | Emax (Histamine H2 receptor [6]) | Ratio EC50 (Histamine H2 receptor [7]) | Emax (Histamine H1 receptor [8]) | Emax (Histamine H4 receptor [9]) | EC50 (Histamine H1 receptor [10]) | EC50 (Histamine H4 receptor [11]) | SMILES | Emax [5] |
| --- | --- | --- | --- | --- | --- | --- | --- | --- | --- | --- | --- |
| 14.1 nM | 28.8 nM | 91.2 nM |  |  |  |  |  |  |  | Cc1nc(N)sc1CCCN=C(N)NC(=O)C[C@H](C)C1CCCCC1 |  |
| 22.4 nM | 50.1 nM | 49 nM | 98% | 82% | 2.22 |  |  |  |  | Cc1nc(N)sc1CCCNC(=N)NC(=O)CC(C)c1ccccc1 (racemic) | 89% |
|  |  |  | 90% | 85% | 0.98 | 41% | 57% |  |  | C[C@H](CC(=O)NC(=N)NCCCc1c[nH]cn1)C1CCCCC1 | 82% |
| 17 nM | 53.7 nM | 102 nM |  |  |  |  |  |  |  | Cc1nc(N)sc1CCCN=C(N)NC(=O)C[C@@H](C)c1ccccc1 |  |
| 13.2 nM | 20.4 nM | 57.5 nM |  |  |  |  |  |  |  | Cc1nc(N)sc1CCCN=C(N)NC(=O)C[C@@H](C)C1CCCCC1 |  |
| 24 nM | 79.4 nM | 25.1 nM |  |  |  |  |  | 832 nM | 2.63 nM | C[C@@H](CC(=O)NC(N)=NCCCc1cnc[nH]1)c1ccccc1 |  |
| 75.9 nM | 120 nM | 93.3 nM |  |  |  |  |  | 6170 nM | 22.9 nM | C[C@H](CC(=O)NC(N)=NCCCc1cnc[nH]1)c1ccccc1 |  |
|  |  |  | 80% | 62% | 1.53 |  |  |  |  | Cc1nc(N)sc1CCCNC(=N)NC(=O)C[C@@H](C)C1CCCCC1 | 80% |
|  |  |  | 101% | 101% | 1.58 | 34% | 85% |  |  | C[C@H](CC(=O)NC(=N)NCCCc1c[nH]cn1)c1ccccc1 | 93% |
|  |  |  | 119% | 107% | 3.32 | 53% | 82% |  |  | C[C@@H](CC(=O)NC(=N)NCCCc1c[nH]cn1)c1ccccc1 | 102% |
| 7.76 nM | 6.46 nM | 33.1 nM |  |  |  |  |  | 66.1 nM | 4.57 nM | C[C@@H](CC(=O)NC(N)=NCCCc1cnc[nH]1)C1CCCCC1 |  |
|  |  |  | 93% | 99% | 0.84 | 51% | 59% |  |  | C[C@@H](CC(=O)NC(=N)NCCCc1c[nH]cn1)C1CCCCC1 | 103% |
| 7.76 nM | 28.2 nM | 39.8 nM | 99% | 87% | 3.6 |  |  |  |  | Cc1nc(N)sc1CCCNC(=N)NC(=O)C[C@H](C)c1ccccc1 | 87% |
|  |  |  | 90% | 71% | 2.05 |  |  |  |  | Cc1nc(N)sc1CCCNC(=N)NC(=O)C[C@H](C)C1CCCCC1 | 78% |
|  |  |  | 86% | 65% | 3.14 |  |  |  |  | Cc1nc(N)sc1CCCNC(=N)NC(=O)C[C@@H](C)c1ccccc1 | 73% |
| 19.1 nM | 18.6 nM | 102 nM |  |  |  |  |  | 89.1 nM | 8.32 nM | C[C@H](CC(=O)NC(N)=NCCCc1cnc[nH]1)C1CCCCC1 |  |
| 7.59 nM | 9.33 nM | 69.2 nM | 82% | 56% | 1.24 |  |  |  |  | Cc1nc(N)sc1CCCNC(=N)NC(=O)CC(C)C1CCCCC1 (racemic) | 74% |

| SMILES | EC50 (Histamine H2 receptor [1]) | EC50 (Histamine H2 receptor [2]) | EC50 (Histamine H2 receptor [3]) | Emax [4] | Emax (Histamine H2 receptor [6]) | Ratio EC50 (Histamine H2 receptor [7]) | Emax (Histamine H1 receptor [8]) | Emax (Histamine H4 receptor [9]) | EC50 (Histamine H1 receptor [10]) | EC50 (Histamine H4 receptor [11]) | Emax [5] |
| --- | --- | --- | --- | --- | --- | --- | --- | --- | --- | --- | --- |
| NCCc1c[nH]cn1 [HISTAMINE] |  |  |  | 100% | 100% |  | 100% | 100% |  |  | 100% |

Source: ChEMBL document CHEMBL1157755 (Bioorg Med Chem Lett, 2010)
